Measurements reported in ChEMBL document CHEMBL5058577, “EUbOPEN Chemogenomics Library 2 (Multiplex)” (2022).

Tested on: Fibroblast
Assay: Multiplex assay against human fibroblast
Format: toxicity, cell-based
Summary of the method: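 Live cells were stained at seeding with Hoechst33342, BioTracker Green Microtubule Cytoskeleton Dye, MitoTracker Red and Annexin V Alexa Fluor 680, then imaged on a CQ1 microscope at 37°C and 5% CO2 after compound addition. CellPathfinder machine-learning gating split cells into Hoechst high-intensity objects or normal cells. Normal cells were split into healthy, pyknosed or fragmented nuclei, and pyknosed cells into mitotic or apoptotic. Tubulin, mitochondrial-mass and membrane-permeability phenotypes are per cents of healthy-nucleus cells.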

[1] = 12 h, 1 µM, compound concentration 1 uM, replicate 1
[2] = 12 h, 1 µM, compound concentration 1 uM, replicate 2
[3] = 12 h, 10 µM, compound concentration 10 uM, replicate 1
[4] = 12 h, 10 µM, compound concentration 10 uM, replicate 2
[5] = 24 h, 1 µM, compound concentration 1 uM, replicate 1
[6] = 24 h, 1 µM, compound concentration 1 uM, replicate 2
[7] = 24 h, 10 µM, compound concentration 10 uM, replicate 1
[8] = 24 h, 10 µM, compound concentration 10 uM, replicate 2
[9] = 48 h, 1 µM, compound concentration 1 uM, replicate 1
[10] = 48 h, 1 µM, compound concentration 1 uM, replicate 2
[11] = 48 h, 10 µM, compound concentration 10 uM, replicate 1
[12] = 48 h, 10 µM, compound concentration 10 uM, replicate 2

For Cl.N=C(N)NC(=O)Cc1c(Cl)cccc1Cl [GUANFACINE HYDROCHLORIDE], the “Population Apoptotic (%)” value [1] was 44%, the “Population Fragmented Nuclei (%)” value [1] was 20% and the “Population Healthy Nuclei (%)” value [1] was 62%. For the same molecule, the “Population Hoechst High Intensity Objects (%)” value [1] was 2%, the “Population Membrane Permeable-Phenotype (%)” value [1] was 0% and the “Population Mitochondria Different-Phenotype (%)” value [1] was 4%. For the same molecule, the “Population Mitotic Cells (%)” value [1] was 55%, the “Population Normal (%)” value [1] was 97% and the “Population Pyknosed Nuclei (%)” value [1] was 16%. For the same molecule, the “Population Tubulin-Different-Phenotype (%)” value [1] was 32%, the “Total Cell Count” value [1] was 167 and the “Population Apoptotic (%)” value [2] was 28%. The “Population Fragmented Nuclei (%)” value [2] was 23%, the “Population Healthy Nuclei (%)” value [2] was 45% and the “Population Membrane Permeable-Phenotype (%)” value [2] was 3%. For the same molecule, the “Population Mitochondria Different-Phenotype (%)” value [2] was 7%, the “Population Mitotic Cells (%)” value [2] was 71% and the “Population Pyknosed Nuclei (%)” value [2] was 31%. For the same molecule, the “Population Tubulin-Different-Phenotype (%)” value [2] was 46%, the “Total Cell Count” value [2] was 149 and the “Population Apoptotic (%)” value [3] was 66%. For the same molecule, the “Population Fragmented Nuclei (%)” value [3] was 16%, the “Population Healthy Nuclei (%)” value [3] was 68% and the “Population Hoechst High Intensity Objects (%)” value [3] was 0%. The “Population Membrane Permeable-Phenotype (%)” value [3] was 1%, the “Population Mitochondria Different-Phenotype (%)” value [3] was 5% and the “Population Mitotic Cells (%)” value [3] was 33%. The “Population Normal (%)” value [3] was 99%, the “Population Pyknosed Nuclei (%)” value [3] was 15% and the “Population Tubulin-Different-Phenotype (%)” value [3] was 24%. For the same molecule, the “Total Cell Count” value [3] was 139, the “Population Apoptotic (%)” value [4] was 35% and the “Population Fragmented Nuclei (%)” value [4] was 22%. For the same molecule, the “Population Healthy Nuclei (%)” value [4] was 47%, the “Population Hoechst High Intensity Objects (%)” value [4] was 10% and the “Population Membrane Permeable-Phenotype (%)” value [4] was 5%. For the same molecule, the “Population Mitotic Cells (%)” value [4] was 64%, the “Population Normal (%)” value [4] was 89% and the “Population Pyknosed Nuclei (%)” value [4] was 29%. For the same molecule, the “Population Tubulin-Different-Phenotype (%)” value [4] was 46%, the “Total Cell Count” value [4] was 127 and the “Population Apoptotic (%)” value [5] was 58%. The “Population Fragmented Nuclei (%)” value [5] was 22%, the “Population Healthy Nuclei (%)” value [5] was 62% and the “Population Hoechst High Intensity Objects (%)” value [5] was 1%. The “Population Membrane Permeable-Phenotype (%)” value [5] was 0%, the “Population Mitochondria Different-Phenotype (%)” value [5] was 5% and the “Population Mitotic Cells (%)” value [5] was 41%. For the same molecule, the “Population Normal (%)” value [5] was 98%, the “Population Pyknosed Nuclei (%)” value [5] was 14% and the “Population Tubulin-Different-Phenotype (%)” value [5] was 26%. The “Total Cell Count” value [5] was 169, the “Population Apoptotic (%)” value [6] was 45% and the “Population Fragmented Nuclei (%)” value [6] was 23%. For the same molecule, the “Population Healthy Nuclei (%)” value [6] was 46%, the “Population Hoechst High Intensity Objects (%)” value [6] was 6% and the “Population Membrane Permeable-Phenotype (%)” value [6] was 12%. The “Population Mitochondria Different-Phenotype (%)” value [6] was 8%, the “Population Mitotic Cells (%)” value [6] was 54% and the “Population Normal (%)” value [6] was 93%. For the same molecule, the “Population Pyknosed Nuclei (%)” value [6] was 30%, the “Population Tubulin-Different-Phenotype (%)” value [6] was 50% and the “Total Cell Count” value [6] was 130. For the same molecule, the “Population Apoptotic (%)” value [7] was 63%, the “Population Fragmented Nuclei (%)” value [7] was 17% and the “Population Healthy Nuclei (%)” value [7] was 68%. The “Population Hoechst High Intensity Objects (%)” value [7] was 1%, the “Population Membrane Permeable-Phenotype (%)” value [7] was 0% and the “Population Mitochondria Different-Phenotype (%)” value [7] was 4%. For the same molecule, the “Population Mitotic Cells (%)” value [7] was 36%, the “Population Normal (%)” value [7] was 98% and the “Population Pyknosed Nuclei (%)” value [7] was 14%. For the same molecule, the “Population Tubulin-Different-Phenotype (%)” value [7] was 19%, the “Total Cell Count” value [7] was 137 and the “Population Apoptotic (%)” value [8] was 25%. The “Population Fragmented Nuclei (%)” value [8] was 26%, the “Population Healthy Nuclei (%)” value [8] was 55% and the “Population Hoechst High Intensity Objects (%)” value [8] was 4%. The “Population Membrane Permeable-Phenotype (%)” value [8] was 13%, the “Population Mitochondria Different-Phenotype (%)” value [8] was 3% and the “Population Mitotic Cells (%)” value [8] was 75%. The “Population Normal (%)” value [8] was 95%, the “Population Pyknosed Nuclei (%)” value [8] was 18% and the “Population Tubulin-Different-Phenotype (%)” value [8] was 58%. For the same molecule, the “Total Cell Count” value [8] was 114, the “Population Apoptotic (%)” value [9] was 61% and the “Population Fragmented Nuclei (%)” value [9] was 25%. For the same molecule, the “Population Healthy Nuclei (%)” value [9] was 63%, the “Population Hoechst High Intensity Objects (%)” value [9] was 1% and the “Population Membrane Permeable-Phenotype (%)” value [9] was 0%. The “Population Mitochondria Different-Phenotype (%)” value [9] was 6%, the “Population Mitotic Cells (%)” value [9] was 38% and the “Population Normal (%)” value [9] was 98%. The “Population Pyknosed Nuclei (%)” value [9] was 11%, the “Population Tubulin-Different-Phenotype (%)” value [9] was 32% and the “Total Cell Count” value [9] was 162. The “Population Apoptotic (%)” value [10] was 50%, the “Population Fragmented Nuclei (%)” value [10] was 33% and the “Population Healthy Nuclei (%)” value [10] was 45%. The “Population Hoechst High Intensity Objects (%)” value [10] was 3%, the “Population Membrane Permeable-Phenotype (%)” value [10] was 4% and the “Population Mitochondria Different-Phenotype (%)” value [10] was 11%. For the same molecule, the “Population Mitotic Cells (%)” value [10] was 50%, the “Population Normal (%)” value [10] was 96% and the “Population Pyknosed Nuclei (%)” value [10] was 21%. For the same molecule, the “Population Tubulin-Different-Phenotype (%)” value [10] was 57%, the “Total Cell Count” value [10] was 145 and the “Population Apoptotic (%)” value [11] was 66%. For the same molecule, the “Population Fragmented Nuclei (%)” value [11] was 22%, the “Population Healthy Nuclei (%)” value [11] was 67% and the “Population Hoechst High Intensity Objects (%)” value [11] was 1%. The “Population Membrane Permeable-Phenotype (%)” value [11] was 1%, the “Population Mitochondria Different-Phenotype (%)” value [11] was 6% and the “Population Mitotic Cells (%)” value [11] was 33%. For the same molecule, the “Population Normal (%)” value [11] was 98%, the “Population Pyknosed Nuclei (%)” value [11] was 10% and the “Population Tubulin-Different-Phenotype (%)” value [11] was 24%. The “Total Cell Count” value [11] was 142, the “Population Apoptotic (%)” value [12] was 45% and the “Population Fragmented Nuclei (%)” value [12] was 39%. The “Population Healthy Nuclei (%)” value [12] was 41%, the “Population Hoechst High Intensity Objects (%)” value [12] was 6% and the “Population Membrane Permeable-Phenotype (%)” value [12] was 8%. The “Population Mitochondria Different-Phenotype (%)” value [12] was 2%, the “Population Mitotic Cells (%)” value [12] was 54% and the “Population Normal (%)” value [12] was 93%. For the same molecule, the “Population Pyknosed Nuclei (%)” value [12] was 19%, the “Population Tubulin-Different-Phenotype (%)” value [12] was 67% and the “Total Cell Count” value [12] was 120.
